Measurements published in publication PMC8373685 (European journal of medicinal chemistry, 2021).
Each block holds one compound with its values, some of them ahead of it.

Columns and labels:
[1] = system: TNFα-induced IKKβ-mediated NFκB activity; experiment: κB luciferase reporter assay; type: cell-based; settings: for inhibition of TNFα-induced NFκB activity (SAR, in words): A549 luciferase reporter
[2] = Pharmacokinetic studies in mice; type: in vivo, CD1 mice
Procedure, shortened: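 CD1 mice received test compound orally at 20 mg/kg in DMSO:PEG400:H₂O 1:4:5, or intravenously at 10 mg/kg in DMSO:PEG400:H₂O 1:5:4. Mice were sacrificed at 0.083–24 h (8 time points) and plasma analysed by LC/MS/MS with carbamazepine as internal standard. PK parameters came from non-compartmental analysis; oral bioavailability was derived from oral versus intravenous AUC.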

[3] = system: MiaPaCa2 cells subcutaneously implanted; experiment: Pancreatic tumor xenograft model; type: in vivo, athymic nude mice; settings: treated versus vehicle, n = 5
Procedure, shortened: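 MiaPaCa2 cells (2.5×10⁶, Matrigel 2:1) were implanted s.c. in the flank of athymic nude mice and randomized at day 20 (n=6/group). Arms: vehicle, test compound 40 mg/kg orally daily, gemcitabine 15 mg/kg i.p. every 72 h, or combination. Mice were sacrificed after day 27. On FFPE tumors, Ki-67 was scored as % positive cells over 4 fields, and p-IKKβ by IHC histoscore (proportion 1–5 × intensity 0–3); n=5, unpaired t-test.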

T3M4 = experiment: Growth inhibition assay; type: cell-based; settings: 3-day cell growth assay
Procedure, shortened: (§1)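 Cell viability was read with PrestoBlue after 72 h incubation with test compound, n=3. Data are average ± SEM.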

[4] = system: caspase 3/7 activity in MiaPaCa2 cells; experiment: Caspase 3/7 assay; type: cell-based; settings: 10 μM, 24h
Procedure, shortened: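 MiaPaCa2 cells were exposed to test compound for 24 h at 0.1% final DMSO, n=3. At 21 h, alamarBlue (1/10 well volume) was added for 3 h and fluorescence read at 560ex/590em. Plates equilibrated 15 min at room temperature, then Caspase-Glo reagent was added and luminescence read 2 h later. Value = (luminescence×100/fluorescence)/DMSO average.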

MiaPaCa2 cells [5] = experiment: Live/dead cell assay; type: cell-based; settings: 5 and 10 μM for 24h
MiaPaCa2 = experiment: Growth inhibition assay; type: cell-based
Procedure, shortened: as §1

MiaPaCa2 cells [6] = experiment: Colony formation assay; type: cell-based; settings: 5 μM; compared to DMSO treated cells
Procedure, shortened: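 MiaPaCa2 cells (1.0×10³) were seeded in 6-well plates and treated 24 h. They were then washed and grown 8–10 days, with medium changed every 3 days. Cells were fixed in 4% paraformaldehyde 15 min and stained with 0.5% crystal violet 2 h at room temperature. Colonies were counted in triplicate from 10x bright-field images against vehicle (DMSO); unpaired t-test.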

MiaPaCa2 cells [7] = experiment: Cell scratch; type: cell-based; settings: 5 μM at 24 and 48h; compared to DMSO

Compound: 1-(4-fluoro-3-methoxyphenyl)-3-(3-(1-methyl-1H-pyrazol-4-yl)quinoxalin-6-yl)urea [compound 82]
inhibition of TNFα-induced NFκB activity (SAR, in words) ([1]; screened at 10μM): activity was restored

Compound: 1-(4-fluoro-3-(trifluoromethoxy)phenyl)-3-(3-(1-methyl-1H-pyrazol-4-yl)quinoxalin-6-yl)urea [compound 83]
inhibition of TNFα-induced NFκB activity (SAR, in words) ([1]; screened at 10μM): further improved

Compound: 1-(3-(1-methyl-1H-pyrazol-4-yl)quinoxalin-6-yl)-3-(3-(trifluoromethyl)phenyl)urea [compound 79]
inhibition of TNFα-induced NFκB activity (SAR, in words) ([1]; screened at 10μM): further improvement of activity

Compound: 1-(3-chloro-4-fluorophenyl)-3-(3-(1-methyl-1H-pyrazol-4-yl)quinoxalin-6-yl)urea [compound 80]
potency in NFκB screen relative to 13–197 ([1]; screened at 10μM): ~ 3 fold

Compound: 1-(4-fluoro-3-methylphenyl)-3-(3-(1-methyl-1H-pyrazol-4-yl)quinoxalin-6-yl)urea [compound 81]
inhibition of TNFα-induced NFκB activity (SAR, in words) ([1]; screened at 10μM): dramatically reduced the activity

Further lines, with some results ahead:

inhibition of TNFα-induced NFκB activity (SAR, in words) ([1]; screened at 10μM): loss of activity
Compound: Cn1cc(-c2cnc3ccc(NC(=O)Nc4ccc(F)c(Br)c4)cc3c2)cn1 [compound 85, 1-(3-bromo-4-fluorophenyl)-3-(3-(1-methyl-1H-pyrazol-4-yl)quinolin-6-yl)urea]

inhibition of TNFα-induced NFκB activity (SAR, in words) ([1]; screened at 10μM): loss of activity
Compound: Cn1ccc(-c2cnc3ccc(NC(=O)Nc4ccc(F)c(Br)c4)cc3n2)c1 [compound 86, 1-(3-bromo-4-fluorophenyl)-3-(3-(1-methyl-1H-pyrrol-3-yl)quinoxalin-6-yl)urea]

increase in oral bioavailability (%F) relative to 13–197 [2]: ~ 5.7 fold
intravenous exposure (AUC0−∞) relative to oral exposure ([2]; 10 mg/kg intravenous versus 20 mg/kg oral): ~ 2.8 fold
Tmax and Cmax relative to 13–197 ([2]; 20 mg/kg oral): ~ 2.5 times
exposure (AUC0−∞) relative to 13–197 ([2]; 20 mg/kg oral): ~ 4.3 fold
IC50 ratio versus 13–197, TNFα-induced NFκB inhibition ([1]; 84 versus reported value for 13–197): ~ 2.5 fold
IC50 ([1]; read-out: IC50, TNFα-induced IKKβ-mediated NFκB activity, dose-response, dual luciferase reporter assay, n = 3): 3.3 ± 0.5 µM
inhibition of TNFα-induced NFκB activity (SAR, in words) ([1]; screened at 10μM): most potent inhibitor
Compound: 1-(4-fluoro-3-(trifluoromethyl)phenyl)-3-(3-(1-methyl-1H-pyrazol-4-yl)quinoxalin-6-yl)urea [compound 84]
p-IKKβ levels in tumor tissue ([3]; immunohistochemistry): reduction in p-IKKβ levels
Ki67 staining (proliferation index) in tumor tissue [3]: reduction in Ki67 staining
growth inhibition (T3M4): low-μM potency
caspase 3/7 activation [4]: most potently induced caspase activation
caspase 3/7 induction relative to 13–197 [4]: ~ 4 fold
cell death in live/dead assay (MiaPaCa2 cells [5]): induced MiaPaCa2 cell death in a dose-dependent manner
growth inhibition (MiaPaCa2; 3-day cell growth assay, MiaPaCa2): low-μM potency
potency in inhibiting pancreatic cancer cell growth relative to 13–197 (MiaPaCa2; cell line not specified at place): ~ 4 fold
inhibition of colony forming ability (MiaPaCa2 cells [6]): > 50%
inhibition of cell migration (MiaPaCa2 cells [7]): more effective inhibiting the migration of PDAC cells
